Experiments:
Nucleic Acid = assay: Percentage inhibition of cellular protein-DNA complex formation; assay type: functional; conditions: Homo sapiens
KB [1] = assay: 50% reduction in the number of KB ATCC cells; assay type: functional; conditions: Homo sapiens, read-out: ID50 (the source's name)
In short: (§1)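 KB cells (parental ATCC line and resistant variants) exposed to drug at five concentrations […] for 3 days. ID50 is the concentration giving 50% reduction in cell number, derived from the degree of inhibition at the five concentrations.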

KB [2] = assay: Cytotoxicity against KB cells after a 3 day incubation; assay type: functional, Homo sapiens; conditions: read-out: ID50 (the source's name); in short: as §1
Tumor Cell line [3] = assay: Inhibition of human tumor cell growth; assay type: functional
In short: (§2)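 NCI panel of 54 human tumor lines from eight cancer types, mostly seeded at 20 000 cells/well. Cells were preincubated 24 h without drug, then exposed to five 10-fold dilutions for 48 h, fixed and stained with sulforhodamine B, and read spectrophotometrically. Versus control, GI50 (50% growth inhibition), TGI (0% growth) and LC50 (−50% growth) were calculated; mean graph midpoints average all lines.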

KB [4] = assay: 50% reduction in the number of KB 7D (topoisomerase II, aMDR) resistant variant; assay type: functional, Homo sapiens; conditions: Homo sapiens, KB; read-out: ID50 (the source's name); in short: as §1
KB [5] = assay: 50% reduction in the number of KB V20C resistant variant; assay type: functional, Homo sapiens; conditions: Homo sapiens, KB; read-out: ID50 (the source's name); in short: as §1
Tumor Cell line [6] = assay: Drug molar concentration required to inhibit 50% of human tumor cell growth; assay type: functional; in short: as §2
Tumor Cell line [7] = assay: Drug concentration required to cause 50% cell death; assay type: functional, Homo sapiens
In short: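 NCI in vitro panel of 54 human tumor cell lines from eight cancer types, mostly seeded at 20 000 cells/well and preincubated 24 h without drug. Five 10-fold dilutions were then added for a further 48 h. Cells were fixed in situ and stained with sulforhodamine B, and bound dye was read spectrophotometrically. LC50 (−50% growth versus control) was taken from five-point dose-response curves and reported as the log10 mean-graph midpoint across lines.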

Tumor Cell line [8] = assay: Drug concentration required to inhibit total cell growth; assay type: functional, Homo sapiens; conditions: read-out: Log TGI (converted); in short: as §2
[9] = target: DNA topoisomerase II (Homo sapiens) (UniProt P11388+Q02880); assay: 50% inhibition of human DNA topoisomerase II; assay type: protein assay
A549 = assay: (§3) In vitro anti tumor activity against human non-small cell lung cancer cell lines was determined; assay type: functional
In short: (§4)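 NCI in vitro screen of 54 human tumour lines from eight cancer types. Cells seeded mostly at 20 000/well, preincubated 24 h without drug, then exposed to five 10-fold dilutions for 48 h. Cells fixed in situ, stained with sulforhodamine B, bound dye solubilised and read spectrophotometrically. GI50, TGI (0% growth) and LC50 (-50% growth) were taken from dose-response curves relative to control. Mean-graph midpoints averaged across all lines.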

EKVX = assay: as §3; assay type: functional; in short: as §4
HOP-62 = assay: as §3; assay type: functional; in short: as §4
HOP-92 = assay: as §3; assay type: functional; in short: as §4
LXFL 529 = assay: as §3; assay type: functional; in short: as §4
NCI-H226 = assay: as §3; assay type: functional; in short: as §4
NCI-H322M = assay: as §3; assay type: functional; in short: as §4
NCI-H460 = assay: as §3; assay type: functional; in short: as §4
NCI-H522 = assay: as §3; assay type: functional; in short: as §4
COLO 205 = assay: (§5) In vitro anti tumor activity against human colon tumor cell lines was determined; assay type: functional; in short: as §4
DLD-1 = assay: as §5; assay type: functional; in short: as §4
HCC 2998 = assay: as §5; assay type: functional; in short: as §4
HCT-116 = assay: as §5; assay type: functional; in short: as §4
HCT-15 = assay: as §5; assay type: functional; in short: as §4
HT-29 = assay: as §5; assay type: functional; in short: as §4
KM-20L2 = assay: as §5; assay type: functional; in short: as §4
KM12 = assay: as §5; assay type: functional; in short: as §4
SW-620 = assay: as §5; assay type: functional; in short: as §4
CCRF-CEM = assay: (§6) In vitro anti tumor activity against human tumor leukemia cell lines was determined; assay type: functional; in short: as §4
HL-60 = assay: as §6; assay type: functional; in short: as §4
K562 = assay: as §6; assay type: functional; in short: as §4
MOLT-4 = assay: as §6; assay type: functional; in short: as §4
RPMI-8226 = assay: as §6; assay type: functional; in short: as §4
SR = assay: as §6; assay type: functional; in short: as §4
DMS-114 = assay: (§7) In vitro anti tumor activity against human tumor small cell lung cancer cell lines was determined; assay type: functional; in short: as §4
DMS-273 = assay: as §7; assay type: functional; in short: as §4
LOX IMVI = assay: (§8) In vitro anti tumor activity against human melanoma cell lines was determined; assay type: functional; in short: as §4
M14 = assay: as §8; assay type: functional; in short: as §4
M19-MEL = assay: as §8; assay type: functional; in short: as §4
Malme-3M = assay: as §8; assay type: functional; in short: as §4
SK-MEL-28 = assay: as §8; assay type: functional; in short: as §4
SK-MEL-2 = assay: as §8; assay type: functional; in short: as §4
SK-MEL-5 = assay: as §8; assay type: functional; in short: as §4
UACC-257 = assay: as §8; assay type: functional; in short: as §4
UACC-62 = assay: as §8; assay type: functional; in short: as §4
NCI-H23 = assay: as §3; conditions: NCI-H23, read-out: Log GI50 (converted)
SF-268 = assay: (§9) In vitro anti tumor activity against human CNS cancer cell lines was determined; assay type: functional; in short: as §4
SF-295 = assay: as §9; assay type: functional; in short: as §4
SF-539 = assay: as §9; assay type: functional; in short: as §4
SNB-19 = assay: as §9; assay type: functional; in short: as §4
SNB-75 = assay: as §9; assay type: functional; in short: as §4
SNB-78 = assay: as §9; assay type: functional; in short: as §4
U-251 = assay: as §9; assay type: functional; in short: as §4
XF498 = assay: as §9; assay type: functional; in short: as §4
786-0 = assay: (§10) In vitro anti tumor activity against human tumor Renal cancer cell lines was determined; assay type: functional; in short: as §4
ACHN = assay: as §10; assay type: functional; in short: as §4
CAKI-1 = assay: as §10; assay type: functional; in short: as §4
RXF 393 = assay: as §10; assay type: functional; in short: as §4
SN12C = assay: as §10; assay type: functional; in short: as §4
TK-10 = assay: as §10; assay type: functional; in short: as §4
UO-31 = assay: as §10; assay type: functional; in short: as §4
IGROV-1 = assay: (§11) In vitro anti tumor activity against human tumor Ovarian cancer cell lines was determined; assay type: functional; in short: as §4
OVCAR-3 = assay: as §11; assay type: functional; in short: as §4
OVCAR-4 = assay: as §11; assay type: functional; in short: as §4
OVCAR-8 = assay: as §11; assay type: functional; in short: as §4
SK-OV-3 = assay: as §11; assay type: functional; in short: as §4
[10] = system: Panel (56 tumour cell lines); assay: In vitro anti tumor activity against human tumor cell lines was determined; assay type: functional; in short: as §4
Tumor Cell line [11] = assay: 50% of human tumor cell growth; assay type: functional; in short: as §2

Q: Which results are given for `COc1cc([C@@H]2c3cc4c(cc3[C@@H](O[C@@H]3O[C@@H]5CO[C@@H](C)O[C@H]5[C@H](O)[C@H]3O)[C@H]3COC(=O)[C@H]23)OCO4)cc(OC)c1O` [ETOPOSIDE]?
A: Complex formation (Nucleic Acid): 100%; IC50 (KB [1]): 320 nM; IC50 (KB [2]; Homo sapiens, KB, 72 h): 200 nM; GI50 (Tumor Cell line [3]): 83200 nM; IC50 (KB [4]): 18000 nM; IC50 (KB [5]): 2300 nM

Q: Which results are given for `CCOC(=O)CC[C@H](NC(=O)c1ccc(N[C@@H]2c3cc4c(cc3[C@@H](c3cc(OC)c(O)c(OC)c3)[C@H]3C(=O)OC[C@@H]32)OCO4)cc1)C(=O)OCC`?
A: Complex formation (Nucleic Acid): 83%; IC50 (KB [2]; Homo sapiens, KB, 72 h): < 400 nM; GI50 (Tumor Cell line [6]; Homo sapiens, Tumor Cell line): 50.1 nM; LC50 (Tumor Cell line [7]; Homo sapiens, Tumor Cell line): 2880 nM; TGI (Tumor Cell line [8]; Homo sapiens, Tumor Cell line): 339 nM; ID50 [9]: 100000 nM

Q: What does the source list for `COc1cc([C@@H]2c3cc4c(cc3[C@@H](NC3CCN(Cc5ccccc5)CC3)[C@H]3COC(=O)[C@H]23)OCO4)cc(OC)c1O`?
A: GI50 (A549): 13.8 nM; GI50 (EKVX): 776 nM; GI50 (HOP-62): 26.9 nM; GI50 (HOP-92): 25.7 nM; GI50 (LXFL 529): 437 nM; GI50 (NCI-H226): 11 nM; GI50 (NCI-H322M): 1070 nM; GI50 (NCI-H460): < 10 nM; GI50 (NCI-H522): 83.2 nM; GI50 (COLO 205): 178 nM; GI50 (DLD-1): 427 nM; GI50 (HCC 2998): 174 nM; GI50 (HCT-116): 151 nM; GI50 (HCT-15): 123 nM; GI50 (HT-29): 138 nM; GI50 (KM-20L2): 204 nM; GI50 (KM12): 204 nM; GI50 (SW-620): 75.9 nM; GI50 (CCRF-CEM): 22.4 nM; GI50 (HL-60): 13.8 nM; GI50 (K562): 123 nM; GI50 (MOLT-4): < 10 nM; GI50 (RPMI-8226): 53.7 nM; GI50 (SR): 10 nM; GI50 (DMS-114): 64.6 nM; GI50 (DMS-273): 21.9 nM; IC50 (KB [1]): 24 nM; IC50 (KB [2]; Homo sapiens, KB, 72 h): 21 nM; GI50 (Tumor Cell line [6]; Homo sapiens, Tumor Cell line): 87.1 nM; TGI (Tumor Cell line [8]): 525 nM; IC50 (KB [4]): 97.5 nM; IC50 (KB [5]): 21.5 nM; GI50 (LOX IMVI): 34.7 nM; GI50 (M14): 47.9 nM; GI50 (M19-MEL): 204 nM; GI50 (Malme-3M): 112 nM; GI50 (SK-MEL-28): 324 nM; GI50 (SK-MEL-2): 240 nM; GI50 (SK-MEL-5): 74.1 nM; GI50 (UACC-257): 257 nM; GI50 (UACC-62): 36.3 nM; GI50 (NCI-H23): 40.7 nM; GI50 (SF-268): 129 nM; GI50 (SF-295): 36.3 nM; GI50 (SF-539): 53.7 nM; GI50 (SNB-19): 93.3 nM; GI50 (SNB-75): 219 nM; GI50 (SNB-78): 933 nM; GI50 (U-251): 26.3 nM; GI50 (XF498): 132 nM; GI50 (786-0): 33.1 nM; GI50 (ACHN): 18.2 nM; GI50 (CAKI-1): 275 nM; GI50 (RXF 393): 398 nM; GI50 (SN12C): 39.8 nM; GI50 (TK-10): 195 nM; GI50 (UO-31): 87.1 nM; GI50 (IGROV-1): 38.9 nM; GI50 (OVCAR-3): 302 nM; GI50 (OVCAR-4): 1120 nM; GI50 (OVCAR-8): 97.7 nM; GI50 (SK-OV-3): 53.7 nM; GI50 [10]: 87.1 nM

Q: How did the IC50 (KB [2]) turn out when `COc1cc([C@@H]2c3cc4c(cc3[C@@H](NCCN3CCCCC3)[C@H]3COC(=O)[C@H]23)OCO4)cc(OC)c1O` was run?
A: The IC50 was 1400 nM.

Q: And the LC50 (Tumor Cell line [7])?
A: The LC50 was 30900 nM.

Q: And the TGI (Tumor Cell line [8])?
A: The TGI was 3310 nM.

Q: What about the GI50 (Tumor Cell line [11]) of the same molecule?
A: The GI50 was 372 nM.

Q: Which results are given for `CCOC(=O)N1CCC(N[C@@H]2c3cc4c(cc3[C@@H](c3cc(OC)c(O)c(OC)c3)[C@H]3C(=O)OC[C@@H]32)OCO4)CC1` [listing 1 of 2 here]?
A: IC50 (KB [2]): 1130 nM; GI50 (Tumor Cell line [6]): 1780 nM; TGI (Tumor Cell line [8]): 8130 nM

Q: What does the source list for `CCOC(=O)N1CCC(N[C@@H]2c3cc4c(cc3[C@@H](c3cc(OC)c(O)c(OC)c3)[C@H]3C(=O)OC[C@@H]32)OCO4)CC1` [listing 2 of 2 here]?
A: IC50 (KB [2]; Homo sapiens, KB, 72 h): 740 nM; GI50 (Tumor Cell line [6]; Homo sapiens, Tumor Cell line): 1350 nM; TGI (Tumor Cell line [8]; Homo sapiens, Tumor Cell line): 7760 nM
